Experimental data: ChEMBL document CHEMBL4190199, “Antimalarial Activities of Alkyl Cyclohexenone Derivatives Isolated from the Leaves of Poupartia borbonica” (J Nat Prod, 2017)
≈ marks a conversion by molar mass, not a printed value.

What was measured:
Plasmodium falciparum [1] = assay: Antiplasmodial activity against chloroquine-sensitive Plasmodium falciparum F32-Tanzania after 48 hrs by [3H]-hypoxanthine incorporation assay; format: functional, organism-based
Plasmodium falciparum [2] = assay: Antiplasmodial activity against asexual erythrocyte stage of chloroquine-resistant Plasmodium falciparum W2 infected in human red blood cells after 48 hrs by lactate dehydrogenase assay; format: functional, organism-based; conditions: W2, 48 h
In short: (§1)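 P. falciparum asexual blood stages in human A+ erythrocytes, RPMI 1640 with HEPES, NaHCO3, glutamine, glucose, hypoxanthine, gentamycin and 10% human A+ serum. Parasitemia 2%, hematocrit 1%. Eight 2-fold dilutions in triplicate, DMSO at most 1%. After 48 h, growth read by pLDH activity. Artemisinin positive control. IC50 read from graphs.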

Plasmodium falciparum [3] = assay: Antiplasmodial activity against asexual erythrocyte stage of chloroquine-sensitive Plasmodium falciparum 3D7 infected in human red blood cells after 48 hrs by lactate dehydrogenase assay; format: functional, organism-based; conditions: 3D7, 48 h; in short: as §1
HeLa = assay: Cytotoxicity against human HeLa cells after 48 hrs by WST-1 assay; format: functional, cell-based
In short: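 HeLa cells seeded at 6000 per well in medium containing test compounds and incubated 48 h. WST-1 then added for 30 min at 37 °C, absorbance read at 450 nm. Results expressed as percent of untreated control cells; IC50 taken from graphs.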

WI-38 = assay: Cytotoxicity against human WI38 cells after 48 hrs by WST-1 assay; format: cell-based; conditions: WI-38, 48 h
[4] = Selectivity index, ratio of IC50 for human WI38 cells to IC50 for asexual erythrocyte stage of chloroquine-resistant Plasmodium falciparum W2 infected in human red blood cells; format: toxicity, cell-based; conditions: read-out: Ratio IC50
[5] = Selectivity index, ratio of IC50 for human WI38 cells to IC50 for asexual erythrocyte stage of chloroquine-sensitive Plasmodium falciparum 3D7 infected in human red blood cells; format: toxicity, cell-based; conditions: read-out: Ratio IC50
[6] = Hemolytic activity in human RBC at 10 ug/ml after 1 hr relative to control; format: ADME, cell-based, Erythrocyte; conditions: red blood cells, read-out: Activity
In short: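 Human A+ erythrocytes, 10% (v/v) in PBS, incubated in triplicate with compounds at final 10 µg/mL (DMSO <1%) for 1 h at room temperature with agitation. Mixtures centrifuged 5 min at 2000 rpm, supernatant absorbance read at 550 nm. 1% (v/v) Triton X-100 served as 100% lysis and PBS as 0% lysis.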

Plasmodium berghei [7] = assay: Antimalarial activity against Plasmodium berghei NK173 infected in Swiss mouse assessed as inhibition of parasitemia at 15 mg/kg, ip qd administered 4 hrs post infection for 3 days measured on day 5 by Giemsa staining based microscopy relative to control; format: functional
In short: (§2)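 Female Swiss mice (10 weeks, 25 ± 2 g), groups of five, infected ip with 2 × 10^7 P. berghei NK173 parasitized red cells. 15 mg/kg ip in 7% Tween 80/3% EtOH in sterile water, first dose 4 h post-infection (day 0), then once daily for 3 more days. Parasitemia read on Giemsa-stained tail-blood thin smears (≥500 erythrocytes). Inhibition calculated against vehicle controls at days 5 and 7.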

Plasmodium berghei [8] = assay: Antimalarial activity against Plasmodium berghei NK173 infected in Swiss mouse assessed as inhibition of parasitemia at 15 mg/kg, ip qd administered 4 hrs post infection for 3 days measured on day 7 by Giemsa staining based microscopy relative to control; format: functional; in short: as §2
Mus musculus = assay: Toxicity in Swiss mouse assessed as mortality at 15 mg/kg, ip qd measured on day 7; format: organism-based; conditions: in vivo
Danio rerio [9] = species on record: Danio rerio; assay: Toxicity in 24 to 72 hrs post fertilized zebra fish embryo assessed as death at 10 ug/ml measured within 1 day post dose; format: organism-based; conditions: zebrafish, in vivo
In short: (§3)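 Dechorionated zebrafish embryos, 25 per condition, duplicate geometric series. The first step spanned 10 to 0.001 µg/mL and the second was narrowed to 10 to 1 µg/mL. Compound was diluted from DMSO in fish medium, final DMSO at most 0.4%. Treatment was renewed daily for 3 days, with untreated and 0.4% DMSO controls. Embryos were observed daily until 72 hpf.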

Danio rerio [10] = species on record: Danio rerio; assay: Toxicity in 24 to 72 hrs post fertilized zebra fish embryo assessed as death at 3 to 10 ug/ml measured within 1 day post dose; format: organism-based; conditions: zebrafish, in vivo; in short: as §3
Danio rerio [11] = species on record: Danio rerio; assay: Toxicity in 24 to 72 hrs post fertilized zebra fish embryo assessed as embryo disintegration at 3 to 10 ug/ml replaced once daily for 3 days; format: organism-based; conditions: zebrafish, in vivo; in short: as §3
Danio rerio [12] = species on record: Danio rerio; assay: Toxicity in 24 to 72 hrs post fertilized zebra fish embryo assessed as bradycardia at 2 to 2.5 ug/ml replaced once daily for 3 days; format: organism-based; conditions: zebrafish, in vivo; in short: as §3
Danio rerio [13] = species on record: Danio rerio; assay: Toxicity in 48 hrs post fertilized zebra fish embryo assessed as cumulative mortality at 1 to 10 ug/ml replaced once daily for 3 days; format: organism-based; conditions: zebrafish, in vivo, 72 h; in short: as §3
Danio rerio [14] = species on record: Danio rerio; assay: Toxicity in 72 hrs post fertilized zebra fish embryo assessed as cumulative mortality measured after third treatment dose replaced once daily for 3 days; format: organism-based; conditions: zebrafish, in vivo; in short: as §3
[15] = Toxicity in 48 hrs post fertilized zebra fish embryo assessed as embryo mortality at 2 ug/ml replaced once daily for 3 days; format: organism-based, Danio rerio; conditions: zebrafish, in vivo; read-out: Activity; in short: as §3
Danio rerio [16] = species on record: Danio rerio; assay: Toxicity in 72 hrs post fertilized zebra fish embryo assessed as decrease in pericardial function measured after third treatment dose replaced once daily for 3 days; format: organism-based; conditions: zebrafish, in vivo; in short: as §3
Danio rerio [17] = species on record: Danio rerio; assay: Toxicity in 72 hrs post fertilized zebra fish embryo assessed as body axis deformation measured after third treatment dose replaced once daily for 3 days; format: organism-based; conditions: zebrafish, in vivo; in short: as §3
Danio rerio [18] = species on record: Danio rerio; assay: Toxicity in 72 hrs post fertilized zebra fish embryo assessed as death measured after third treatment dose replaced once daily for 3 days; format: organism-based; conditions: zebrafish, in vivo; in short: as §3
Danio rerio [19] = species on record: Danio rerio; assay: Toxicity in 72 hrs post fertilized zebra fish embryo assessed as mortality at 1 ug/ml replaced once daily for 3 days; format: organism-based; conditions: zebrafish, in vivo; in short: as §3
Danio rerio [20] = species on record: Danio rerio; assay: Toxicity in 72 hrs post fertilized zebra fish embryo assessed as morphological changes at 1 ug/ml replaced once daily for 3 days; format: organism-based; conditions: zebrafish, in vivo; in short: as §3
Danio rerio [21] = species on record: Danio rerio; assay: Toxicity in 24 to 72 hrs post fertilized zebra fish embryo assessed as percentage of bradycardia developed embryos at 2 to 2.5 ug/ml replaced once daily for 3 days measured each day until 72 hrs post fertilization; format: organism-based; conditions: zebrafish, in vivo
In short: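 Dechorionated zebrafish embryos, 25 per condition, exposed from 24 hpf. Compound in DMSO diluted in zebrafish medium (final DMSO at most 0.4%). Treatment replaced once daily for 3 days, with a narrowed 10–1 µg/mL range run in duplicate. Embryos observed daily to 72 hpf for mortality, disintegration, bradycardia and morphology. Untreated and 0.4% DMSO groups of 25 served as controls.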

Structure (SMILES) | IC50 (Plasmodium falciparum [2]) | IC50 (Plasmodium falciparum [3]) | IC50 (HeLa) | IC50 (WI-38) | selectivity ratio [4] | selectivity ratio [5] | hemolysis at 1 h, 10 ug/ml [6] | further results
CCCCCC/C=C\CCCCCCCC(O)C[C@]1(O)C=C[C@@H](O)[C@@H](O)C1 (stereo partly drawn) | – | – | – | – | – | – | – | IC50 (Plasmodium falciparum [1]): 86.4 µg/mL (≈ 226 µM)
CCCCCC/C=C\CCCCCCCC(=O)C[C@@]1(O)C=CC(=O)[C@@H](O)C1 | 0.48 to 1.27 µg/mL (≈ 1.27 to 3.35 µM) | 430 to 1130 nM | 1.31 to 3.45 µg/mL (≈ 3.46 to 9.11 µM) | 1.01 to 2.66 µg/mL (≈ 2.67 to 7.03 µM) | 2.1 | 2.34 | < 1% | –
CCCCCCCCCCCCCCC[C@@H]1C[C@@]2(O)CC(=O)C=C[C@@]2(O)O1 | 0.37 to 0.97 µg/mL (≈ 0.972 to 2.55 µM) | 690 to 1810 nM | 1.44 to 3.77 µg/mL (≈ 3.78 to 9.91 µM) | 1.04 to 2.73 µg/mL (≈ 2.73 to 7.17 µM) | 2.81 | 1.51 | < 1% | –
CCCCCC/C=C\CCCCCCC[C@@H]1C[C@@]2(O)CC(=O)C=C[C@@]2(O)O1 | 0.21 to 0.55 µg/mL (≈ 0.555 to 1.45 µM) | 340 to 900 nM | 0.8 to 2.1 µg/mL (≈ 2.11 to 5.55 µM) | 0.6 to 1.58 µg/mL (≈ 1.58 to 4.17 µM) | 2.86 | 1.76 | < 1% | inhibition in vivo at 15 mg/kg (Plasmodium berghei [7]): 59.1%; inhibition in vivo at 15 mg/kg (Plasmodium berghei [8]): 69.5%; Activity (Mus musculus): Toxic; Activity (Danio rerio [9]): Toxic; Activity (Danio rerio [10]): Toxic; Activity (Danio rerio [11]): Toxic; Activity (Danio rerio [12]): Toxic; Activity (Danio rerio [13]): Toxic; Activity (Danio rerio [14]): Toxic; mortality at 72 h, 2 ug/ml [15]: 60%; Activity (Danio rerio [16]): Toxic; Activity (Danio rerio [17]): Toxic; Activity (Danio rerio [18]): Toxic; Activity (Danio rerio [19]): Non-Toxic; Activity (Danio rerio [20]): Non-Toxic; Activity (Danio rerio [21]): 5%
C[C@@H]1CC[C@H]2[C@@H](C)C(=O)O[C@@H]3O[C@@]4(C)CC[C@@H]1[C@]32OO4 [ARTEMISININ] | 0.01 to 0.035 µg/mL (≈ 0.0354 to 0.124 µM) | 4 to 14 nM | – | – | – | – | – | –
CC[C@@]1(O)C(=O)OCc2c1cc1n(c2=O)Cc2cc3ccccc3nc2-1 [CAMPTOTHECIN] | – | – | 0.08 to 0.23 µg/mL (≈ 0.23 to 0.66 µM) | 0.03 to 0.086 µg/mL (≈ 0.0861 to 0.247 µM) | – | – | – | –
O=c1c(O)c(-c2ccc(O)c(O)c2)oc2cc(O)cc(O)c12 [QUERCETIN] | – | 17500 nM | – | – | – | – | – | –
